Reference: ChEMBL document CHEMBL1687781, “Comparative biochemical and computational study of the role of naturally occurring mutations at Ambler positions 104 and 170 in GES β-lactamases” (Antimicrob Agents Chemother, 2010)
In brackets after ≈: the same amount, converted by molar mass.

Tests used:
Assay type in all cases: functional
Escherichia coli [1] = experiment: Antimicrobial activity against Escherichia coli DH5[alpha] transformed with pAC-ges1 plasmid encoding Beta-lactamase GES-13 K104, N170 mutant in presence of at 4 ug/ml Tazobactam by Etest method
In short: (§1)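 E. coli DH5α host, either untransformed or carrying pACYC184-based clones of the GES variant genes; the source gene came from integron plasmid pBC-ges1. MICs were read by Etest following the manufacturer's recommendations, with the inhibitor held at a fixed 4 μg/ml.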

Escherichia coli [2] = experiment: Antimicrobial activity against Escherichia coli DH5[alpha] transformed with pAC-ges1 plasmid encoding Beta-lactamase GES-1 E104, G170 mutant in presence of at 4 ug/ml Tazobactam by Etest method; in short: as §1
Escherichia coli [3] = experiment: Antimicrobial activity against Escherichia coli DH5[alpha] transformed with pAC-ges1 plasmid encoding Beta-lactamase GES-7 K104, G170 mutant by Etest method
Escherichia coli [4] = experiment: Antimicrobial activity against Escherichia coli DH5[alpha] by Etest method
Escherichia coli [5] = experiment: Antimicrobial activity against Escherichia coli DH5[alpha] in presence of at 4 ug/ml Tazobactam by Etest method; in short: as §1
Escherichia coli [6] = experiment: Antimicrobial activity against Escherichia coli DH5[alpha] transformed with pAC-ges1 plasmid encoding Beta-lactamase GES-5 E104, S170 mutant by Etest method
Escherichia coli [7] = experiment: Antimicrobial activity against Escherichia coli DH5[alpha] transformed with pAC-ges1 plasmid encoding Beta-lactamase GES-7 K104, G170 mutant in presence of at 4 ug/ml Tazobactam by Etest method; in short: as §1
Escherichia coli [8] = experiment: Antimicrobial activity against Escherichia coli DH5[alpha] transformed with pAC-ges1 plasmid encoding Beta-lactamase GES-13 K104, N170 mutant by Etest method
Escherichia coli [9] = experiment: Antimicrobial activity against Escherichia coli DH5[alpha] transformed with pAC-ges1 plasmid encoding Beta-lactamase GES-1 E104, G170 mutant by Etest method
Escherichia coli [10] = experiment: Antimicrobial activity against Escherichia coli DH5[alpha] transformed with pAC-ges1 plasmid encoding Beta-lactamase GES-2 E104, N170 mutant in presence of at 4 ug/ml Tazobactam by Etest method; in short: as §1
Escherichia coli [11] = experiment: Antimicrobial activity against Escherichia coli DH5[alpha] transformed with pAC-ges1 plasmid encoding Beta-lactamase GES-6 K104, S170 mutant by Etest method
Escherichia coli [12] = experiment: Antimicrobial activity against Escherichia coli DH5[alpha] transformed with pAC-ges1 plasmid encoding Beta-lactamase GES-6 K104, S170 mutant in presence of at 4 ug/ml Tazobactam by Etest method; in short: as §1
Escherichia coli [13] = experiment: Antimicrobial activity against Escherichia coli DH5[alpha] transformed with pAC-ges1 plasmid encoding Beta-lactamase GES-2 E104, N170 mutant by Etest method
Escherichia coli [14] = experiment: Antimicrobial activity against Escherichia coli DH5[alpha] transformed with pAC-ges1 plasmid encoding Beta-lactamase GES-5 E104, S170 mutant in presence of at 4 ug/ml Tazobactam by Etest method; in short: as §1

Structure (SMILES): CCN1CCN(C(=O)N[C@@H](C(=O)N[C@@H]2C(=O)N3[C@@H]2SC(C)(C)[C@@H]3C(=O)O)c2ccccc2)C(=O)C1=O [PIPERACILLIN]
- MIC (Escherichia coli [1]): 1 µg/mL
- MIC (Escherichia coli [2]): 1 µg/mL
- MIC (Escherichia coli [3]): 12 µg/mL (≈ 23.2 µM)
- MIC (Escherichia coli [4]): 4 µg/mL (≈ 7.73 µM)
- MIC (Escherichia coli [5]): 1 µg/mL
- MIC (Escherichia coli [6]): 8 µg/mL (≈ 15.5 µM)
- MIC (Escherichia coli [7]): 1 µg/mL
- MIC (Escherichia coli [8]): 8 µg/mL (≈ 15.5 µM)
- MIC (Escherichia coli [9]): 8 µg/mL (≈ 15.5 µM)
- MIC (Escherichia coli [10]): 1 µg/mL
- MIC (Escherichia coli [11]): 12 µg/mL (≈ 23.2 µM)
- MIC (Escherichia coli [12]): 2 µg/mL
- MIC (Escherichia coli [13]): 4 µg/mL (≈ 7.73 µM)
- MIC (Escherichia coli [14]): 2 µg/mL
